Results on 14 molecules are retold here after PubChem BioAssay.

A short description of assay [1]: hit retest on RPL19A-GFP reporter strain – cell-based, S. cerevisiae, flow cytometry, cherry picks, mother/daughter gates, confirmation (AID 2270;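 active = GFP response below 50% of the DMSO control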). The following applies: 3 h, at 10 µM, stronger effect = lower value, 100 = same GFP as DMSO wells. A general note: In flow cytometry, cells or beads pass a laser one at a time.
A short description of assay [2]: yeast TOR pathway reporter LAP4-GFP change – cell-based, cherry picks, flow cytometry, mother/daughter gates, confirmation (AID 2271;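 active = GFP response above 150% of the DMSO control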;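 also: ratio of sample to DMSO plate mean so 100% equals DMSO level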). The following applies: S. cerevisiae LAP4-GFP strain, 3 h, at 10 µM, stronger effect = higher value, 100 means same as DMSO control. The method, boiled down:
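Test system: GFP-fusion yeast strain / Amount: 0.2 OD600 cells / Buffer or medium: SC medium / Dosing: 10 µM single dose / Incubation: compound exposure 3 h at 30 °C, end-over-end rotation / Detection: HT flow cytometry, GFP fluorescence channel / Evaluation: median GFP fluorescence as percent of plate-mean DMSO wells / Control set: DMSO-only negative wells, rapamycin 400 ng/mL positive wells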

A short description of assay [3]: TOR pathway reporter MEP2-GFP, retest of hits – S. cerevisiae, flow cytometry GFP, cherry picks, confirmation (AID 2272;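 active = GFP response above 150% of the DMSO control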;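 also: ratio of well signal to plate DMSO mean so 100% equals DMSO level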). The following applies: S. cerevisiae MEP2-GFP strain, 3 h, at 10 µM, stronger effect = higher value.
Assay [4] can be described thus: yeast AGP1-GFP fluorescence change, single-dose – cell-based, flow cytometry, S. cerevisiae, cherry picks, confirmation (AID 2273).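 Also: median GFP channel fluorescence over the whole cell population gate.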 The following applies: S. cerevisiae AGP1-GFP strain, 3 h, at 10 µM.
Assay [5] in a line: TOR pathway CIT2 reporter hit retest – S. cerevisiae, GFP fusion, cherry picks, mother/daughter gates, confirmation (AID 2274). The following applies: S. cerevisiae CIT2-GFP strain, flow cytometry, 3 h, at 10 µM, stronger effect = higher value.
Where [6] appears, read: measured here: daughter cell gate.
Where [7] appears, read: measured here: mother cell gate.
The mark [8] stands for this setting: measured here: daughter cell gate response.
[9] abbreviates: measured here: mother cell gate response.

Active and inactive are the calls of the source.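 The calls were made as follows, unless noted: active = GFP response above 150% of the DMSO level; inconclusive = fewer than 70 events counted for a yeast strain; inactive = the rest.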

For the molecule `Cc1ccc(N2C(=O)C3C4C=CC(CNC(=S)N5CCN(c6cccc(C)c6)C(C)C5)(O4)C3C2=O)cc1` (centres undefined), the GFP response vs DMSO was 97.3% (inactive) in assay [1], 97.3% in assay [1] (setting [6]), 96.7% in assay [1] (setting [7]) and 103% (inactive) in assay [3]. The GFP response relative to DMSO in assay [2] is 92.9% (inactive); in assay [2] (setting [8]), 92.9%; in assay [2] (setting [9]) it was 94.4%. Further, the GFP response, % of DMSO in assay [4] was 103% (inactive); in assay [5], 100% (inactive); in assay [5] (setting [6]) it was 97.6%; in assay [5] (setting [7]), 100%.

For the molecule `Cc1cccn2c(=O)c(/C=C(\C#N)C(=O)NC3CCS(=O)(=O)C3)c(N3CCC(C(N)=O)CC3)nc12` (centres undefined), the GFP response vs DMSO in assay [1] was 101% (inactive); in assay [1] (setting [6]), 98.6%; in assay [1] (setting [7]) it was 102%; in assay [3], 99% (inactive). For the same molecule, the values for the GFP response relative to DMSO in assay [2], in assay [2] (setting [8]) and in assay [2] (setting [9]) were 98.2% (inactive), 97.5% and 98.4%, respectively. In addition, the GFP response, % of DMSO in assay [4] is 89.7% (inactive); in assay [5] it was 97.3% (inactive); in assay [5] (setting [6]), 97.4%; in assay [5] (setting [7]), 96.8%.

Consider `O=[N+]([O-])c1ccc(Sc2ccccc2)nc1`, for which the GFP response vs DMSO in assay [1] was 97.8% (inactive); in assay [1] (setting [6]), 97.3%; in assay [1] (setting [7]), 98%; in assay [3], 108% (inactive). The GFP response relative to DMSO in assay [2] is 104% (inactive); in assay [2] (setting [8]), 104%; in assay [2] (setting [9]), 105%. The GFP response, % of DMSO was 105% (inactive) in assay [4], 101% (inactive) in assay [5], 101% in assay [5] (setting [6]) and 103% in assay [5] (setting [7]).

On to `CCOC(=O)C1CCCN(C(=O)c2ccc(-c3ccc([N+](=O)[O-])cc3)o2)C1` (centres undefined), for which the GFP response vs DMSO in assay [1] is 99.8% (inactive); in assay [1] (setting [6]), 100%; in assay [1] (setting [7]), 98.4%; in assay [3], 103% (inactive). For the same molecule, the GFP response relative to DMSO in assay [2] was 101% (inactive); in assay [2] (setting [8]), 101%; in assay [2] (setting [9]), 101%. For the same molecule, the GFP response, % of DMSO in assay [4] is 99.3% (inactive); in assay [5], 100% (inactive); in assay [5] (setting [6]), 97.6%; in assay [5] (setting [7]), 102%.

`O=[N+]([O-])/C=C/c1cn(Cc2ccc(F)cc2)c2ccccc12`: the GFP response vs DMSO in assay [1] was 103% (inactive); in assay [1] (setting [6]), 104%; in assay [1] (setting [7]) it was 102%; in assay [3], 105% (inactive). Besides, the GFP response relative to DMSO in assay [2] was 113% (inactive); in assay [2] (setting [8]) it was 110%; in assay [2] (setting [9]), 115%. Further, the GFP response, % of DMSO is 94.5% (inactive) in assay [4], 104% (inactive) in assay [5], 105% in assay [5] (setting [6]) and 101% in assay [5] (setting [7]).

As to `OCC[n+]1ccc(/C=C/c2c[nH]c3ccccc23)cc1`, the GFP response vs DMSO is 108% (inactive) in assay [1], 106% in assay [1] (setting [6]), 108% in assay [1] (setting [7]) and 164% (inactive) in assay [3]. Besides, the GFP response relative to DMSO in assay [2] is 140% (inactive); in assay [2] (setting [8]) it was 143%; in assay [2] (setting [9]), 141%. Moreover, the GFP response, % of DMSO in assay [4] was 104% (inactive); in assay [5], 141% (inactive); in assay [5] (setting [6]) it was 142%; in assay [5] (setting [7]), 143%.

In the case of `CC(C)(C)C1=CC=C(C(C)(C)C)C(=O)C1=O`, the GFP response vs DMSO in assay [1] is 102% (inactive); in assay [1] (setting [6]), 102%; in assay [1] (setting [7]), 99.7%; in assay [3], 104% (inactive). Moreover, the GFP response relative to DMSO in assay [2] is 136% (inactive); in assay [2] (setting [8]), 131%; in assay [2] (setting [9]), 136%. The GFP response, % of DMSO in assay [4] is 98.7% (inactive); in assay [5], 104% (inactive); in assay [5] (setting [6]), 104%; in assay [5] (setting [7]), 96.8%.

For `CCOc1ccccc1NC1=C(Cl)C(=O)N(Cc2ccccc2)C1=O`, the GFP response vs DMSO in assay [1] is 103% (inactive); in assay [1] (setting [6]) it was 102%; in assay [1] (setting [7]), 104%; in assay [3], 104% (inactive). Moreover, the values for the GFP response relative to DMSO in assay [2], in assay [2] (setting [8]) and in assay [2] (setting [9]) were 96.2% (inactive), 97.2% and 97.2%, respectively. Besides, the GFP response, % of DMSO in assay [4] was 98.5% (inactive); in assay [5] it was 99.1% (inactive); in assay [5] (setting [6]) it was 99.7%; in assay [5] (setting [7]), 98.7%.

With `CN1CCN(/N=C/c2c3ccccc3c(Cl)c3ccccc23)CC1`, the GFP response vs DMSO in assay [1] was 94.9% (inactive); in assay [1] (setting [6]), 95%; in assay [1] (setting [7]), 94%; in assay [3], 105% (inactive). The GFP response relative to DMSO in assay [2] was 105% (inactive); in assay [2] (setting [8]), 101%; in assay [2] (setting [9]) it was 101%. The GFP response, % of DMSO in assay [4] was 99.8% (inactive); in assay [5], 101% (inactive); in assay [5] (setting [6]), 102%; in assay [5] (setting [7]), 95.7%.

Consider `CCOc1cc(C(=S)N2CCCCC2)ccc1OS(=O)(=O)c1ccc(Cl)cc1`, for which the GFP response vs DMSO in assay [1] is 96.5% (inactive); in assay [1] (setting [6]), 96.1%; in assay [1] (setting [7]), 96.5%; in assay [3], 103% (inactive). The GFP response relative to DMSO was 102% (inactive) in assay [2], 101% in assay [2] (setting [8]) and 105% in assay [2] (setting [9]). In addition, the GFP response, % of DMSO is 105% (inactive) in assay [4], 100% (inactive) in assay [5], 99.3% in assay [5] (setting [6]) and 98.2% in assay [5] (setting [7]).

For `O=C(c1ccc(OCC2CCCO2)cc1)N1CCN(c2ccccc2)CC1` (centres undefined), the GFP response vs DMSO in assay [1] was 98.7% (inactive); in assay [1] (setting [6]) it was 98.4%; in assay [1] (setting [7]), 98.4%; in assay [3], 103% (inactive). In addition, the GFP response relative to DMSO was 104% (inactive) in assay [2], 102% in assay [2] (setting [8]) and 105% in assay [2] (setting [9]). The GFP response, % of DMSO in assay [4] is 102% (inactive); in assay [5], 100% (inactive); in assay [5] (setting [6]) it was 101%; in assay [5] (setting [7]), 100%.

On to `CCN(CC)CCN(C(=O)c1ccc2c(c1)CCCC2)c1nc2cc(OC)c(OC)cc2s1`, for which the GFP response vs DMSO in assay [1] is 94.1% (inactive); in assay [1] (setting [6]), 96%; in assay [1] (setting [7]) it was 94.1%; in assay [3], 97.5% (inactive). For the same molecule, the GFP response relative to DMSO was 98.8% (inactive) in assay [2], 99.3% in assay [2] (setting [8]) and 95.6% in assay [2] (setting [9]). In addition, the GFP response, % of DMSO was 101% (inactive) in assay [4], 99.3% (inactive) in assay [5], 102% in assay [5] (setting [6]) and 98% in assay [5] (setting [7]).

In the case of `Cc1cccc(Sc2ccc([N+](=O)[O-])cn2)c1`, the GFP response vs DMSO in assay [1] was 98.6% (inactive); in assay [1] (setting [6]), 98.9%; in assay [1] (setting [7]) it was 98%; in assay [3], 105% (inactive). Besides, the GFP response relative to DMSO in assay [2] is 92.4% (inactive); in assay [2] (setting [8]), 92%; in assay [2] (setting [9]), 92%. The GFP response, % of DMSO in assay [4] was 104% (inactive); in assay [5], 103% (inactive); in assay [5] (setting [6]), 103%; in assay [5] (setting [7]), 104%.

In the case of `CCCCNC(=O)c1ccc2c(SCC(=O)O)c3c(nc2c1)CCCC3`, the GFP response vs DMSO was 98.7% (inactive) in assay [1], 96.7% in assay [1] (setting [6]), 99% in assay [1] (setting [7]) and 99.5% (inactive) in assay [3]. Further, the GFP response relative to DMSO in assay [2] is 101% (inactive); in assay [2] (setting [8]) it was 104%; in assay [2] (setting [9]), 97.5%. In addition, the GFP response, % of DMSO in assay [4] was 98% (inactive); in assay [5] it was 97.8% (inactive); in assay [5] (setting [6]), 98.3%; in assay [5] (setting [7]), 98%.
